Measurements published in ChEMBL document CHEMBL4665633, “Cereblon versus VHL: Hijacking E3 ligases against each other using PROTACs” (Bioorg Med Chem, 2019).
Active and inactive are the calls of the source. The calls are words filed in the database; no cut-off is given here.

Legend:
Format in all cases: cell-based
[1] = biological target: T1, Protein cereblon/von Hippel-Lindau disease tumor suppressor (Homo sapiens, UniProt P40337+Q96SW2); assay: Protac activity at VHL/CRBN in human HeLa cells assessed as pVHL19 protein abundance at 10 nM after 4 hrs by Western blot analysis relative to DMSO
How it was run: (§1)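 HeLa cells (5 × 10⁵, DMEM + 10% FBS, 37 °C, 5% CO₂, ≤30 passages) seeded overnight, then treated 4 h with compound at single or graded concentrations (0.1% v/v DMSO final). RIPA lysates equalised by Bradford; SDS-PAGE and anti-CRBN/anti-VHL immunoblots; bands normalised to β-tubulin and expressed as % of mean DMSO vehicle. DC₅₀ from fit of band intensity versus log[concentration].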

[2] = biological target: T1, Protein cereblon/von Hippel-Lindau disease tumor suppressor; assay: Protac activity at VHL/CRBN in human HeLa cells assessed as pVHL30 protein abundance at 10 nM after 4 hrs by Western blot analysis relative to DMSO; how it was run: as §1
[3] = biological target: T1, Protein cereblon/von Hippel-Lindau disease tumor suppressor; assay: Protac activity at VHL/CRBN in human HeLa cells assessed as CRBN protein abundance at 10 nM after 4 hrs by Western blot analysis relative to DMSO; how it was run: as §1
[4] = biological target: T1, Protein cereblon/von Hippel-Lindau disease tumor suppressor; assay: Protac activity at VHL/CRBN in human HeLa cells assessed as pVHL19 protein abundance at 1 uM after 4 hrs by Western blot analysis relative to DMSO
How it was run: (§2)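 HeLa cells seeded overnight, then exposed to 1 µM compound (0.1% v/v DMSO final) over a time course. Cells were DPBS-washed and RIPA-lysed with protease inhibitors and benzonase; equal protein was loaded. Immunoblots for CRBN and VHL isoforms were quantified against β-tubulin and reported relative to the averaged 0.1% DMSO vehicle.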

[5] = biological target: T1, Protein cereblon/von Hippel-Lindau disease tumor suppressor; assay: Protac activity at VHL/CRBN in human HeLa cells assessed as pVHL30 protein abundance at 1 uM after 4 hrs by Western blot analysis relative to DMSO; how it was run: as §2
[6] = biological target: T1, Protein cereblon/von Hippel-Lindau disease tumor suppressor; assay: Protac activity at VHL/CRBN in human HeLa cells assessed as CRBN protein abundance at 1 uM after 4 hrs by Western blot analysis relative to DMSO; how it was run: as §2
[7] = biological target: T1, Protein cereblon/von Hippel-Lindau disease tumor suppressor; assay: Protac activity at VHL/CRBN in human HeLa cells assessed as induction of VHL degradation at 1 uM after 4 hrs by Western blot analysis; how it was run: as §1
[8] = biological target: T1, Protein cereblon/von Hippel-Lindau disease tumor suppressor; assay: Protac activity at VHL/CRBN in HEK293 cells assessed as pVHL19 protein abundance at 1 uM after 4 hrs by Western blot analysis relative to DMSO
How it was run: (§3)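 HEK293 cells (DMEM, 10% FBS, penicillin/streptomycin, L-glutamine; 37 °C, 5% CO2; ≤30 passages) seeded at 1 × 10⁶ per well overnight, then treated with compound at 0.1% v/v final DMSO. Cells were lysed in RIPA with protease inhibitors and benzonase, then clarified. Equal Bradford-quantified protein was immunoblotted for CRBN/VHL. Bands were normalised to β-tubulin and expressed as % of mean 0.1% DMSO vehicle.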

[9] = biological target: T1, Protein cereblon/von Hippel-Lindau disease tumor suppressor; assay: Protac activity at VHL/CRBN in HEK293 cells assessed as pVHL19 protein abundance at 1 uM after 24 hrs by Western blot analysis relative to DMSO; how it was run: as §3
[10] = biological target: T1, Protein cereblon/von Hippel-Lindau disease tumor suppressor; assay: Protac activity at VHL/CRBN in HEK293 cells assessed as pVHL30 protein abundance at 1 uM after 4 hrs by Western blot analysis relative to DMSO; how it was run: as §3
[11] = biological target: T1, Protein cereblon/von Hippel-Lindau disease tumor suppressor; assay: Protac activity at VHL/CRBN in HEK293 cells assessed as pVHL30 protein abundance at 1 uM after 24 hrs by Western blot analysis relative to DMSO; how it was run: as §3
[12] = biological target: T1, Protein cereblon/von Hippel-Lindau disease tumor suppressor; assay: Protac activity at VHL/CRBN in HEK293 cells assessed as CRBN protein abundance at 1 uM after 4 hrs by Western blot analysis relative to DMSO; how it was run: as §3
[13] = biological target: T1, Protein cereblon/von Hippel-Lindau disease tumor suppressor; assay: Protac activity at VHL/CRBN in HEK293 cells assessed as CRBN protein abundance at 1 uM after 24 hrs by Western blot analysis relative to DMSO; how it was run: as §3
[14] = biological target: T1, Protein cereblon/von Hippel-Lindau disease tumor suppressor; assay: Protac activity at VHL/CRBN in HEK293 cells assessed as pVHL19 protein abundance after 4 hrs by Western blot analysis relative to DMSO; how it was run: as §3
[15] = biological target: T1, Protein cereblon/von Hippel-Lindau disease tumor suppressor; assay: Protac activity at VHL/CRBN in HEK293 cells assessed as pVHL30 protein abundance after 4 hrs by Western blot analysis relative to DMSO; how it was run: as §3
[16] = biological target: T1, Protein cereblon/von Hippel-Lindau disease tumor suppressor; assay: Protac activity at VHL/CRBN in HEK293 cells assessed as CRBN protein abundance after 4 hrs by Western blot analysis relative to DMSO; how it was run: as §3
[17] = biological target: T1, Protein cereblon/von Hippel-Lindau disease tumor suppressor; assay: Protac activity at VHL/CRBN in human HeLa cells assessed as pVHL19 protein abundance at 1 uM after 24 hrs by Western blot analysis relative to DMSO; how it was run: as §2
[18] = biological target: T1, Protein cereblon/von Hippel-Lindau disease tumor suppressor; assay: Protac activity at VHL/CRBN in human HeLa cells assessed as pVHL30 protein abundance at 1 uM after 24 hrs by Western blot analysis relative to DMSO; how it was run: as §2
[19] = biological target: T1, Protein cereblon/von Hippel-Lindau disease tumor suppressor; assay: Protac activity at VHL/CRBN in human HeLa cells assessed as CRBN protein abundance at 1 uM after 24 hrs by Western blot analysis relative to DMSO; how it was run: as §2
[20] = biological target: T1, Protein cereblon/von Hippel-Lindau disease tumor suppressor; assay: Protac activity at VHL/CRBN in human HeLa cells assessed as pVHL19 protein abundance after 4 hrs by Western blot analysis relative to DMSO; how it was run: as §1
[21] = biological target: T1, Protein cereblon/von Hippel-Lindau disease tumor suppressor; assay: Protac activity at VHL/CRBN in human HeLa cells assessed as pVHL30 protein abundance after 4 hrs by Western blot analysis relative to DMSO; how it was run: as §1
[22] = biological target: T1, Protein cereblon/von Hippel-Lindau disease tumor suppressor; assay: Protac activity at VHL/CRBN in human HeLa cells assessed as CRBN protein abundance after 4 hrs by Western blot analysis relative to DMSO
How it was run: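 HeLa cells (DMEM, 10% FBS, penicillin/streptomycin, L-glutamine; 37 °C, 5% CO2) seeded at 5 × 10⁵ per well overnight, then treated in 0.1% v/v final DMSO. Cells were lysed in RIPA with protease inhibitors and benzonase, and equal protein was run on SDS-PAGE/nitrocellulose blots probed with anti-CRBN. Bands were normalised to β-tubulin and expressed relative to mean 0.1% DMSO vehicle.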

[23] = biological target: T1, Protein cereblon/von Hippel-Lindau disease tumor suppressor; assay: Protac activity at VHL/CRBN in human HeLa cells assessed as induction of CRBN degradation at 1 uM after 4 hrs by Western blot analysis relative to control; how it was run: as §1

T1 sequence (P40337 whole entry, looked up): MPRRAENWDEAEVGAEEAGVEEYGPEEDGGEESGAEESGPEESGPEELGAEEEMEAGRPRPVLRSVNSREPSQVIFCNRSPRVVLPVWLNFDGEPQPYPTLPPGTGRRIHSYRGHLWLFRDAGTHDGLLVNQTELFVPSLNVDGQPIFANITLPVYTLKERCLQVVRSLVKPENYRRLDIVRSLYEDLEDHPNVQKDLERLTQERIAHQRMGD
T1 sequence (Q96SW2 whole entry, looked up): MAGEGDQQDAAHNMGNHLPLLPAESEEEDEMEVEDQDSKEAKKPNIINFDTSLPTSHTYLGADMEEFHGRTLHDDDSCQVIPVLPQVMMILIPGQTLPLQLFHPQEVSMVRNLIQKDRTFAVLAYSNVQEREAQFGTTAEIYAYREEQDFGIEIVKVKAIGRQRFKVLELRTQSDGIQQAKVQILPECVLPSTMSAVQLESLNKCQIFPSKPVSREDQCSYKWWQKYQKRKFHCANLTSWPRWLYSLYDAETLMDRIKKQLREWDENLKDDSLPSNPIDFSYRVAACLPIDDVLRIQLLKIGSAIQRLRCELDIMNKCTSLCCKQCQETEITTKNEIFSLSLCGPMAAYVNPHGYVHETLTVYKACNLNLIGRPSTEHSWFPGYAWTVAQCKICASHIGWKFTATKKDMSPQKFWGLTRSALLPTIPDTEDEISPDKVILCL

| SMILES | Activity [1] [%] | Activity [2] [%] | Activity [3] [%] | Activity [4] [%] | Activity [5] [%] | Activity [6] [%] | Activity [7] | further results |
| --- | --- | --- | --- | --- | --- | --- | --- | --- |
| Cc1ncsc1-c1ccc(CNC(=O)[C@@H]2C[C@@H](O)CN2C(=O)[C@@H](NC(=O)C2(F)CC2)C(C)(C)SCCOCCOCCOCC(=O)NCCNc2cccc3c2C(=O)N(C2CCC(=O)NC2=O)C3=O)cc1 (some centres undefined) | 87 | 75 | 78 | 121 | 104 | 71 | inactive | – |
| Cc1ncsc1-c1ccc(CNC(=O)[C@@H]2C[C@@H](O)CN2C(=O)[C@@H](NC(=O)COCCOCCOCCOCCOCCOCC(=O)N[C@H](C(=O)N2C[C@H](O)C[C@H]2C(=O)NCc2ccc(-c3scnc3C)cc2)C(C)(C)C)C(C)C)cc1 | 97 | 0 | 87 | 97 | 1 | 103 | inactive | Activity [8]: 95%; Activity [9]: 99%; Activity [10]: 1%; Activity [11]: 3%; Activity [12]: 102%; Activity [13]: 109%; Activity [14]: 95%; Activity [15]: 6%; Activity [16]: 100%; Activity [17]: 122%; Activity [18]: 11%; Activity [19]: 118%; Activity [20]: 100%; Activity [21]: 0%; Activity [22]: 99% |
| Cc1ncsc1-c1ccc(CNC(=O)[C@@H]2C[C@@H](O)CN2C(=O)[C@@H](NC(=O)COCCOCCOCCOCC(=O)NCCNc2cccc3c2C(=O)N(C2CCC(=O)NC2=O)C3=O)C(C)(C)C)cc1 (some centres undefined) | 98 | 67 | 91 | 103 | 101 | 94 | inactive | – |
| Cc1ncsc1-c1ccc(CNC(=O)[C@@H]2C[C@@H](O)CN2C(=O)[C@@H](NC(=O)COCCOCCOCCOCCOCC(=O)NCCNc2cccc3c2C(=O)N(C2CCC(=O)NC2=O)C3=O)C(C)(C)C)cc1 (some centres undefined) | 92 | 53 | 81 | 103 | 95 | 94 | inactive | – |
| Cc1ncsc1-c1ccc(CNC(=O)[C@@H]2C[C@@H](O)CN2C(=O)[C@@H](NC(=O)C2(F)CC2)C(C)(C)C)c(OCCCCC(=O)NCCNc2cccc3c2C(=O)N(C2CCC(=O)NC2=O)C3=O)c1 (some centres undefined) | 100 | 64 | 80 | 134 | 126 | 95 | inactive | – |
| Cc1ncsc1-c1ccc(CNC(=O)[C@@H]2C[C@@H](O)CN2C(=O)[C@@H](NC(=O)COCCCCCCOCC(=O)NCCNc2cccc3c2C(=O)N(C2CCC(=O)NC2=O)C3=O)C(C)(C)C)cc1 (some centres undefined) | 101 | 50 | 75 | 100 | 75 | 65 | inactive | – |
| O=C1CCC(N2C(=O)c3cccc(NCCOCCOCCNc4cccc5c4C(=O)N(C4CCC(=O)NC4=O)C5=O)c3C2=O)C(=O)N1 (centres undefined) | 95 | 95 | 38 | 100 | 87 | 34 | inactive | Activity [8]: 97%; Activity [9]: 99%; Activity [10]: 99%; Activity [11]: 96%; Activity [12]: 37%; Activity [13]: 25%; Activity [14]: 94%; Activity [15]: 95%; Activity [16]: 52%; Activity [17]: 107%; Activity [18]: 102%; Activity [19]: 29%; Activity [20]: 104%; Activity [21]: 109%; Activity [22]: 40% |
| Cc1ncsc1-c1ccc(CNC(=O)[C@@H]2C[C@@H](O)CN2C(=O)[C@@H](NC(=O)C2(F)CC2)C(C)(C)SCCOCCOCCOCCOCCOCC(=O)NCCNc2cccc3c2C(=O)N(C2CCC(=O)NC2=O)C3=O)cc1 (some centres undefined) | 89 | 87 | 82 | 112 | 110 | 68 | inactive | – |
| Cc1ncsc1-c1ccc(CNC(=O)[C@@H]2C[C@@H](O)CN2C(=O)[C@@H](NC(=O)C2(F)CC2)C(C)(C)C)c(OCCOCCOCCOCCOCCOCC(=O)NCCNc2cccc3c2C(=O)N(C2CCC(=O)NC2=O)C3=O)c1 (some centres undefined) | 89 | 76 | 86 | 103 | 77 | 46 | inactive | Activity [23]: 54% |
| Cc1ncsc1-c1ccc(CNC(=O)[C@@H]2C[C@@H](O)CN2C(=O)[C@@H](NC(=O)C2(F)CC2)C(C)(C)SCCCCC(=O)NCCNc2cccc3c2C(=O)N(C2CCC(=O)NC2=O)C3=O)cc1 (some centres undefined) | 93 | 53 | 82 | 117 | 114 | 81 | inactive | – |
| Cc1ncsc1-c1ccc(CNC(=O)[C@@H]2C[C@@H](O)CN2C(=O)[C@@H](NC(=O)C2(F)CC2)C(C)(C)C)c(OCCOCCOCCOCC(=O)NCCNc2cccc3c2C(=O)N(C2CCC(=O)NC2=O)C3=O)c1 (some centres undefined) | 97 | 76 | 94 | 115 | 113 | 71 | inactive | – |
| Cc1ncsc1-c1ccc(CNC(=O)[C@@H]2C[C@@H](O)CN2C(=O)[C@@H](NC(=O)COCCOCCOCC(=O)NCCNc2cccc3c2C(=O)N(C2CCC(=O)NC2=O)C3=O)C(C)(C)C)cc1 (some centres undefined) | 94 | 104 | 91 | 102 | 89 | 91 | inactive | – |
| Cc1ncsc1-c1ccc(CNC(=O)[C@@H]2C[C@@H](O)CN2C(=O)[C@@H](NC(=O)COCCOCCOCCOCCOCCOCCOCCOCCOCC(=O)NCCNc2cccc3c2C(=O)N(C2CCC(=O)NC2=O)C3=O)C(C)(C)C)cc1 (some centres undefined) | 99 | 54 | 82 | 95 | 91 | 91 | inactive | – |
| Cc1ncsc1-c1ccc(CNC(=O)[C@@H]2C[C@@H](O)CN2C(=O)[C@@H](NC(=O)COCCOCCOCCOCCOCCOCC(=O)NCCNc2cccc3c2C(=O)N(C2CCC(=O)NC2=O)C3=O)C(C)(C)C)cc1 (some centres undefined) | 93 | 80 | 85 | 97 | 96 | 86 | inactive | – |
